According to the EternaBench riboswitch data:

Test system: MS2 coat protein
Assay: apparent Kd, MS2 coat protein; higher = weaker binding; RNA-MaP array
In short: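 Incubations were done at room temperature with fluorescently labeled MS2 coat protein at 1.5 nM to 3 μM and designed RNAs transcribed on an Illumina sequencing chip from sequenced DNA templates, with or without input ligand. Apparent Kd is the median of binding curves fitted for each cluster. Designs with fewer than 10 measured clusters were excluded.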

[1] = designed as: OFF switch for flavin mononucleotide, no ligand
[2] = ligand present: flavin mononucleotide, designed as: OFF switch for flavin mononucleotide
[3] = designed as: ON switch for flavin mononucleotide, no ligand
[4] = ligand present: flavin mononucleotide, designed as: ON switch for flavin mononucleotide

Sequence	apparent Kd [1] [µM]	apparent Kd [2] [µM]	further results
ACACAGUCAGGAUAUACACAAAAUCUCAGUCUAGUAAGUAAACAUGAGGAUCACCCAUGUAGAAGGGACUUUAA	0.00695	0.00779	
AGCGACAUGAGGAUCACCCAUGUGUUAGCUAAGCCUCUCAGCAGAAGGGAUGGUGUCCCAGAUGAUCAGGAUAUGCUGUUUUUG	0.0323	0.0239	
CUUGAACCAUCACAUGAGGAUCACCCAUGUAGACUAUAAACUGAGGAUAUCACAGCGAGCAGUCAUGAGAAGGCAGAAUGACGG			apparent Kd [3]: 0.0153 µM; apparent Kd [4]: 0.0136 µM
CUUAUCAUAGGAUAUACAUGAGGAUCACCCAUGUAGUAGCAUAUAUAUAGUUUCCCAAGUAGAAGGAUGUACAC	0.00943	0.0079	
GGUUGGUCGCAGGAUACCAGUCCACCCGUGAUACUGCUAAACAUGAGGAUCACCCAUGUCGACCCUUGGCAGCCUGUCCAUGCGU			apparent Kd (designed as: OFF switch for theophylline, no ligand): 0.0163 µM; apparent Kd (ligand present: theophylline, designed as: OFF switch for theophylline): 0.124 µM
GCAGGACAUGAGGAUCACCCAUGUGAGGGCAGAGGAGGAUAUAACUACCACUAUUGAUCGUUAGAAGGCCUAGAGG			apparent Kd [3]: 0.04 µM; apparent Kd [4]: 0.026 µM
CGGACCUGAGAGAAGGGCAGCCGACAUGAGGAUCACCCAUGUAAUCGAGGACCAUCCUCAUUUUUGCAGGAUAUCUAUUGUUAU	0.0353	0.0373	
UUUAUGUCAGGAUAUCCAACACUAUGGGAAAGUAAAUAUAGGGAGAAGGGACAUGAGGAUCACCCAUGUCAACA	0.00812	0.00859	
AAACCCAAAGUUAGGAUAUGCAUUGCCGGCCCUGUGCAGAAGGAACAUGAGGAUCACCCAUGUACUGGUGUUCG	0.0427	0.103	
GCUUUAUUCUAGAAGGCUUAUCAUGCAUAAUGUCUAGAAGUUCAGACAUGAGGAUCACCCAUGUAAGAGGAUAUAGCGUAAAGU	0.0269	0.0313	
CAGGAGCUAGAGAAGGAGGUUACGCCCACGGACCUAGGAUAUCUGUUCUGAGUUACAUGAGGAUCACCCAUGUGUCCGCGGUGG	0.0539	0.033	
CAGACCCGGAAGAAGGAGGAGACAUAAACACGCCUAGGAUAUACGCCUGAAUAAACGUAAACAUGAGGAUCACCCAUGUCAAAC			apparent Kd [3]: 0.0095 µM; apparent Kd [4]: 0.0084 µM
GUACUGUACAAGAAGGUUGAUUUGCAUCAAGAUCCGAUUUACAUGAGGAUCACCCAUGUUUUAUCAAAGGAUAUUGGUACAACG	0.011	0.0668	
ACAUGAUGCUAGAAGGGCACACAUGAGGAUCACCCAUGUCGAACGAUUCUUCGGGACUAUCGCAUGCAGGAUAUAGCUAAAUCG			apparent Kd [3]: 0.0132 µM; apparent Kd [4]: 0.00824 µM
CUCCUGGAAGGAUAUGUGUUUCAGGACAUGAGGAUCACCCAUGUAGAACCUCUCUCCCGCACAGAAGGUCCAUUGU	0.0743	0.247	
GUUUCACAUGAGGAUCACCCAUGUCAAUGCACUGUAGGAUAUGGUUGGUUUCCGCAGCGGCCAGAAGGACAAAUAU			apparent Kd [3]: 0.0512 µM; apparent Kd [4]: 0.0335 µM
AAAAGCAGGGUCAGGAUAUAGGGUUCACUGUUGGCCUAGAAGGGACAUGAGGAUCACCCAUGUAUAGUAGUGGG	0.347	0.262	
UAGUUGCAUACAUGAGGAUCACCCAUGUUUUAAUGGGUAACUAGAAGGUGUUGACGUUGGCUAAACAAGGAUAUAGUUCGUGCU	0.0433	0.0465	
GAGUCGCGAGGAUAUGGAAUGGACUACAUGAGGAUCACCCAUGUCCUUUCCCUUGUUUGUCCAGAAGGCGCCAUCC	0.027	0.0244	
GUACCACAGUCGGCCGCCACUAAGUUGUAUUCCAGCAGGACGAAACAUGAGGAUCACCCAUGUCCUAGGACCGGGACUUCCGUCG			apparent Kd (designed as: ON switch for tryptophan, no ligand): 0.0212 µM; apparent Kd (ligand present: tryptophan, designed as: ON switch for tryptophan): 0.0216 µM
AUCAGUGGCUAGGAUAUGUUAGUCAGAUAUACAACAGAAGGAGCGACAUGAGGAUCACCCAUGUUACAGUGGAG	0.013	0.0222	
UCGCUGUAAGAGAAGGGCUCUGCAUGAGCACAUGAGGAUCACCCAUGUAAGAUCCUAAAGUACGAGCAGGAUAUCUCCGAGUGG	0.106	0.0773	
AUAUGAGGAGUGAGGAUAUGAAUCUAACAGAAUAAUCAGAAGGCACAUGAGGAUCACCCAUGUAAAUAUAUGGU	0.0106	0.0115	
